Results reported in PubChem BioAssay.
Results filed as inconclusive are left out.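 The calls were made as follows, unless noted: active = viability at or below 27.92% in each of two runs, the all-compound median minus 4 SD; inconclusive = no clear call, values can overlap the other calls; inactive = the rest.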

Assays:
[1] = OD615 S. cerevisiae growth inhibition, permissive medium, pilot counter-assay, permissive growth control for S. cerevisiae lifespan shortening project (AID 705;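 active = growth inhibition above 25% in both replicates, a cutoff set 3 SD above the mean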); details: OD615, 24 h, at 10 µM, stronger effect = higher value
Procedure, shortened: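 assay system = Saccharomyces cerevisiae strain carrying genetically modified DeaD replicative-lifespan system | medium = SC raffinose/galactose permissive medium | dosing = 10 µM single dose, 0.25% DMSO | schedule = 24 h compound exposure at 30 °C after 4 h pre-growth | measured by = OD at 615 nm | read-out basis = growth inhibition from lowered OD615 after 24 h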

[2] = Restrictive medium S. cerevisiae growth inhibition, OD615, pilot screen of yeast lifespan reduction project, restrictive growth control (AID 706;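 active = growth inhibition above a set limit, 3 SD over mean compound inhibition, in both replicates, cut at about 43% in these data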;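 also: modified DeaD lifespan yeast strain shifted to restrictive glucose medium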); details: OD615, 48 h, at 10 µM, stronger effect = higher value
Procedure, shortened: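 Buffer or medium: CSMM-D glucose medium. Material: genetically modified Saccharomyces cerevisiae, DeaD replicative lifespan assay strain. Times: 48 h compound exposure at 30 °C. Measured by: optical density at 615 nm.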

[3] = viability gain of MRP-1-high H69AR cells under doxorubicin, pilot screen, MRP-1 activator project, CellTiter-Glo, duplicate (AID 807;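 active = viability increase at or above a cutoff of the median across tested compounds plus 3 SD, cut at about 8.5% in these data, passing the limit was not always enough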;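 also: compound pretreatment 18-22 h then 72 h combined with doxorubicin; 0% = doxorubicin alone and 100% = vehicle without doxorubicin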); details: H69AR viability with doxorubicin, CellTiter-Glo luminescence; at 10 µM; stronger effect = higher value
[4] = growth suppression of beta-catenin knockout HCT116, pilot screen, human colon tumor cells (AID 823;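 active = cell viability at or below a set limit in both duplicate runs, the limit being the all-compound median minus 4 SD, cut at about 23% in these data, passing the limit was not always enough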;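 also: 0% = wells killed by 20 µM Hyamine and 100% = untreated DMSO cell wells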); details: CellTiter-Glo, 60 h, at 10 µM, stronger effect = lower value
[5] = growth suppression of PTEN-deleted HCT116, pilot screen, cell-based, HCT116 clonal line, CellTiter-Glo (AID 824); details: 60 h, at 10 µM, stronger effect = lower value;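 also: 0% = 20 µM Hyamine control and 100% = vehicle cell control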
[6] = inhibitors of the yeast RAM network, pilot screen, dse1pr::URA3 reporter, 5-FOA selection (AID 869;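 active = inhibition over a set limit, the all-compound mean plus 3 SD, in both replicate runs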;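 also: 0% = DMSO wells with no growth and 100% = 10 µM 1-NA-PP1 with full growth; RAM network block rescues cells from 5-FOA so hits raise OD615 growth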); details: S. cerevisiae dse1pr::URA3 5-FOA growth, OD615, 2 d; at 10 µM; stronger effect = higher value; strain carries analog-sensitive mutant Cbk1 kinase
[7] = RAM signaling pathway blockade in yeast – S. cerevisiae, Pdr1DBD-CYC8 efflux-inhibited sensitized strain, primary screen (AID 1298;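 active = RAM network inhibition above 8.4% in each of two replicates, 3 SD over the compound average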;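 also: 0% = DMSO untreated cells without growth and 100% = 10 µM 1-NA-PP1 full growth; higher means more yeast growth rescued from 5-FOA killing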); details: S. cerevisiae cbk1-as DSE1-URA3 strain, 5-FOA growth OD615, 2 d; at 50 µM; stronger effect = higher value

CCN(CC)C(=O)CSc1ccccc1N
inactive: growth inhibition [1] -16.2% | growth inhibition [2] -9.23% | viability increase [3] -1.98% | viability [4] 89.5% | viability [5] 94.4% | inhibition [6] 0.885% | RAM network inhibition [7] 5.73%

O=C1CCCN1CC(CN1CCOCC1)Sc1nnnn1-c1ccccc1 (stereo not drawn)
inactive: growth inhibition [1] -0.73% | growth inhibition [2] 7.22% | viability increase [3] -3.37% | viability [4] 100% | viability [5] 105% | inhibition [6] 1.56% | RAM network inhibition [7] 5.8%

Brc1ccc(-c2nnc3sc(CNC4CCCC4)cn23)cc1
inactive: growth inhibition [1] 0.69% | growth inhibition [2] 24.3% | viability increase [3] 0.19% | viability [4] 106% | viability [5] 107% | inhibition [6] 1.58% | RAM network inhibition [7] 2.6%

Cc1ccc(C2=CC(c3ccc(N(C)C)cc3)n3nnnc3N2)cc1 (stereo not drawn)
inactive: growth inhibition [1] -10.6% | growth inhibition [2] 7.92% | viability increase [3] -4.61% | viability [4] 84% | viability [5] 77.3% | inhibition [6] 2.63% | RAM network inhibition [7] -0.47%

CCOC(=O)c1ccccc1NC(=O)CC1SC(=NC)N(C)C1=O (stereo not drawn)
inactive: growth inhibition [1] -10.3% | growth inhibition [2] -22.9% | viability increase [3] -2% | viability [4] 102% | viability [5] 96.2% | inhibition [6] 2.04% | RAM network inhibition [7] 4.34%

Cc1cc(C)nc(NS(=O)(=O)c2ccc(NC(=O)CCCN3C(=O)c4ccccc4C3=O)cc2)n1
inactive: growth inhibition [1] -7.67% | growth inhibition [2] -0.225% | viability increase [3] -1% | viability [4] 99.6% | viability [5] 100% | inhibition [6] 0.735% | RAM network inhibition [7] 3.72%

Cn1c(Cn2c(=O)sc3ccccc32)nnc1SCC(N)=O
inactive: growth inhibition [1] -17.4% | growth inhibition [2] -3.94% | viability increase [3] 0.08% | viability [4] 110% | viability [5] 88% | inhibition [6] 1.82% | RAM network inhibition [7] 3.26%

N#CC1=C(N)Oc2c(sc3ccccc23)C1c1ccco1 (stereo not drawn)
inactive: growth inhibition [1] -25.7% | growth inhibition [2] -4.08% | viability increase [3] -4.53% | viability [4] 63.3% | viability [5] 65.2% | inhibition [6] 1.22% | RAM network inhibition [7] -0.62%

CCN1CCN(S(=O)(=O)c2ccc3[nH]c(=O)oc3c2)CC1
inactive: growth inhibition [1] -9.66% | growth inhibition [2] -6.6% | viability increase [3] -0.48% | viability [4] 104% | viability [5] 107% | inhibition [6] 1.5% | RAM network inhibition [7] 4.74%

COc1ccc(C2C(C(=O)N3CCN(c4ccccc4)CC3)c3ccccc3C(=O)N2C)cc1 (stereo not drawn)
inactive: growth inhibition [1] -13.4% | growth inhibition [2] -17.6% | viability increase [3] -4.08% | viability [4] 69.6% | viability [5] 74.9% | inhibition [6] 2.13% | RAM network inhibition [7] 2.38%

Cc1nc(CNS(=O)(=O)c2ccc3c(c2)CCCC3)cs1
inactive: growth inhibition [1] -5.81% | growth inhibition [2] -2.64% | viability increase [3] -1.72% | viability [4] 96.7% | viability [5] 73.8% | inhibition [6] 1.51% | RAM network inhibition [7] 0.22%

C=CCOn1c(=O)c(C)[n+]([O-])c2ccccc21
inactive: growth inhibition [1] -11.6% | growth inhibition [2] -14.3% | viability increase [3] -0.5% | viability [4] 105% | viability [5] 98.2% | inhibition [6] -0.085% | RAM network inhibition [7] 5.63%

CCc1nc(C)cn1S(=O)(=O)c1cc(C)c(OC)cc1C
inactive: growth inhibition [1] -0.385% | growth inhibition [2] 0.98% | viability increase [3] 0.56% | viability [4] 102% | viability [5] 103% | inhibition [6] 1.69% | RAM network inhibition [7] 12.1%

CCCOc1ccc(C(=O)NCc2ccco2)cc1
inactive: growth inhibition [1] -13.1% | growth inhibition [2] -4.49% | viability increase [3] -1.42% | viability [4] 98% | viability [5] 93.5% | inhibition [6] 0.43% | RAM network inhibition [7] 2.65%

Cc1ccc(S(=O)(=O)/N=C/c2ccco2)cc1
inactive: growth inhibition [1] -11.7% | growth inhibition [2] -12.3% | viability increase [3] -1.73% | viability [4] 105% | viability [5] 100% | inhibition [6] 0.625% | RAM network inhibition [7] 6.25%

CCCc1ccc(OCC(O)CN2CCN(c3ccccc3)CC2)cc1 (stereo not drawn)
inactive: growth inhibition [1] 4.55% | growth inhibition [2] 3.57% | viability increase [3] -0.47% | viability [4] 83% | viability [5] 81.6% | inhibition [6] 0.325% | RAM network inhibition [7] 1.55%

CCOCCn1c(SCc2ccc(C)cc2)nc2c1c(=O)[nH]c(=O)n2C
inactive: growth inhibition [1] -5.33% | growth inhibition [2] 3.62% | viability increase [3] -3.46% | viability [4] 92.5% | viability [5] 95.1% | inhibition [6] 1.49% | RAM network inhibition [7] 4.28%

FC(F)(F)c1cccc(-c2ccc(-c3csnn3)o2)c1
inactive: growth inhibition [1] -0.85% | growth inhibition [2] 6.13% | viability increase [3] -0.47% | viability [4] 82.2% | viability [5] 83.6% | inhibition [6] 1.4% | RAM network inhibition [7] 9.48%

Cc1ccc(C)c(N2CCN(C(=O)C3CCCN(S(=O)(=O)c4cnc[nH]4)C3)CC2)c1 (stereo not drawn)
inactive: growth inhibition [1] 5.12% | growth inhibition [2] -0.49% | viability increase [3] 2.66% | viability [4] 94.9% | viability [5] 95.4% | inhibition [6] 2.12% | RAM network inhibition [7] -0.52%

COC(=O)C(CCSC)NC(=O)Cn1ncc2c(=O)oc3ccc(C)cc3c21 (stereo not drawn)
inactive: growth inhibition [1] 6.62% | growth inhibition [2] -7.95% | viability increase [3] -3.14% | viability [4] 113% | viability [5] 91.3% | inhibition [6] 0.875% | RAM network inhibition [7] 1.93%

COc1cc(OC)c(Nc2cc(C)nc3nc(C)nn23)cc1Cl
inactive: growth inhibition [1] 4.72% | growth inhibition [2] -1.03% | viability increase [3] -1.47% | viability [4] 106% | viability [5] 104% | inhibition [6] 3.52% | RAM network inhibition [7] -0.72%

CCCn1c(-c2ccc(OC)cc2)nc2ccccc21
inactive: growth inhibition [1] -16.6% | growth inhibition [2] -12.9% | viability increase [3] -0.51% | viability [4] 74.4% | viability [5] 71.9% | inhibition [6] 2.18% | RAM network inhibition [7] 7.97%

Cn1nc(-c2ccc(Cl)cc2)c2cc(C(=O)N3CCOCC3)sc21
inactive: growth inhibition [1] -6.13% | growth inhibition [2] 4.78% | viability increase [3] -5.6% | viability [4] 89.4% | viability [5] 80.5% | inhibition [6] 1.29% | RAM network inhibition [7] 3.38%

Cc1ccc(N2C(=O)CC(N3CCN(C4CCc5ccccc5C4)CC3)C2=O)cc1 (stereo not drawn)
inactive: growth inhibition [1] -2.06% | growth inhibition [2] 1.44% | viability increase [3] -2.69% | viability [4] 102% | viability [5] 98.2% | inhibition [6] 0.215% | RAM network inhibition [7] 6.5%
